Experimental data from paper PMC8212730 (Clinical and Translational Science, 2021).
Read-outs that look alike come from different tables or passages of the source.

Legend:
[1] = patients with AML after multiple doses of ivosidenib; PBPK model; cited from earlier work
CYP2C9 = conditions: in vitro; cited from earlier work
CYP2B6 = conditions: cited from earlier work
mIDH1 R/R AML = conditions: 500 mg q.d., cited from earlier work
human CYP3A4 = conditions: cited from earlier work
[2] = single dose 500 mg; cited from earlier work
R/R AML = experiment: Exposure-efficacy analysis; type: in vivo, human
How it was run: (§1)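 Plasma drug was measured by LC-MS/MS (ranges 1–1000 and 50–50,000 ng/ml). Data were fitted with a two-compartment population PK model with first-order absorption and elimination. Individual empirical Bayes estimates gave steady-state AUC per patient from the nominal q.d. dose. AUCss was related to CR, CR/CRh, overall response and non-CR/CRh response by logistic regression and Kaplan-Meier plots.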

[3] = Exposure-efficacy analysis; type: in vivo, human; conditions: human, plasma, oral, AUCss range of quartile
How it was run: as §1

Exposure-safety analysis = type: in vivo, human
[4] = cited from earlier work; for Median time to maximal concentration range: across dose range
[5] = Concentration-corrected QT; type: in vivo, human; conditions: human, plasma, oral, 500 mg
How it was run: (§2)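 Patients on ivosidenib 500 mg q.d. had triplicate ECGs with time-matched plasma samples, pooled with two other phase I studies (solid tumours, healthy volunteers): 171 patients, 1203 measurements. Plasma drug was measured by LC-MS/MS. A linear mixed-effects model had population intercept and slope with bivariate-normal between-subject variability. Covariates were selected stepwise (likelihood ratio, 0.05). ΔQTcF and 90% CI were predicted at geometric mean Cmax. Fridericia and Bazett corrections were compared.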

[6] = test system: corrected QT interval (QTcF); experiment: Concentration-corrected QT; type: in vivo, human
How it was run: as §2

CYP2C8 = conditions: cited from earlier work
[7] = human plasma; ref not given; cited from earlier work
[8] = Final population PK model of ivosidenib; type: in vivo, human
[9] = healthy participants; strong CYP3A4 inhibitor itraconazole; cited from earlier work
[10] = final population PK model, derived from steady-state parameters and fold changes
[11] = final population PK model, single dose to steady state

AUC ([3]; AUCss quartile 1, 51 patients): 40.9 to 93.1 µg·h/mL
AUC ([3]; AUCss quartile 2, 50 patients): 93.4 to 122 µg·h/mL
AUC ([3]; AUCss quartile 3, 50 patients): 124 to 170 µg·h/mL
AUC ([3]; AUCss quartile 4, 50 patients): 171 to 361 µg·h/mL
Dose proportionality of exposure ([8]; 100 mg b.i.d. and 300-1200 mg q.d.): slightly less than dose proportional
Predicted Cmax in the typical patient ([8]; 500 mg q.d., steady state, albumin 37 g/L, weight 74.2 kg, no CYP3A4 inhibitor): 4827 ng/mL
Reduction in ivosidenib CL/F ([8]; concomitant fluconazole): 41%
Reduction in ivosidenib CL/F ([8]; concomitant posaconazole): 35%
Reduction in ivosidenib CL/F ([8]; concomitant voriconazole): 36%
Effect of concomitant pantoprazole or famotidine on CL/F ([8]; covariate analysis): did not affect
Impact of mild CYP3A4 inhibitors ([8]; covariate analysis): minimal
Correlation between CL/F and hepatic function indicators ([8]; covariate analysis, patients with mild hepatic impairment): no correlation
Albumin ratio-CL/F exponent ([8]; final population PK model): 0.99
Albumin ratio-Vc/F exponent ([8]; final population PK model): 1.1
Baseline albumin-Vc/F exponent ([8]; final population PK model): 0.73
Decrease in relative bioavailability from single dose to steady state ([8]; final population PK model): 2 fold
Fold change in CL with mild CYP3A inhibitors ([8]; final population PK model): 1.04
Fold change in CL with other moderate/strong CYP3A inhibitors ([8]; final population PK model): 0.92
Increase in exposure with a doubling of dose ([8]; final population PK model): ~ 40%
Steady-state Q/F ([8]; final population PK model): 15.8 L/h
Steady-state Vc/F ([8]; final population PK model): 234 L
Steady-state Vp/F ([8]; final population PK model): 151 L
Tlag (zero-order release duration, lag-time) ([8]; final population PK model): 0.27 h
ka (first-order absorption rate constant) ([8]; final population PK model): 1.38 h⁻¹
Fold change in CL with fluconazole ([8]; final population PK model, concomitant fluconazole): 0.59
Fold change in CL with posaconazole ([8]; final population PK model, concomitant posaconazole): 0.65
Fold change in CL with voriconazole ([8]; final population PK model, concomitant voriconazole): 0.64
First-dose CL/F [8, 10]: 1.63 L/h
First-dose Q/F [8, 10]: 4.8 L/h
First-dose Vc/F [8, 10]: 71 L
First-dose Vp/F [8, 10]: 46 L
Steady-state CL/F ([8]; final population PK model, oral, patients with mIDH1 advanced hematologic malignancies): 5.39 L/h
Steady-state fold change in CL [8, 11]: 1.66
Steady-state fold change in Frel [8, 11]: 0.5
Effect of time-varying albumin changes on plasma exposure ([8]; human, in vivo): less than 20%
Increase in AUCss ([8]; moderate/strong CYP3A4 inhibitors): 60%
SMILES: N#Cc1ccnc(N2C(=O)CC[C@H]2C(=O)N(c2cncc(F)c2)[C@H](C(=O)NC2CC(F)(F)C2)c2ccccc2Cl)c1 [ivosidenib]
Predicted change in plasma AUC in the presence of itraconazole [1]: 1.44 fold
Inducer status (CYP2C9): may also be an inducer
Contribution to metabolism of ivosidenib (CYP2B6): minor contributions
Inducer status (CYP2B6; in vitro): may also be an inducer
Rate of CR plus CRh (mIDH1 R/R AML; 174 patients with mIDH1 R/R AML): 32.8%
Median duration of CR/CRh (mIDH1 R/R AML): 8.2 months
Median time to CR/CRh response (mIDH1 R/R AML): 2 months
Contribution to metabolism of ivosidenib (human CYP3A4; CYP3A4): major metabolism pathway
Inducer status (human CYP3A4; in vitro, human CYP3A4): inducer
Substrate status (human CYP3A4; in vitro, human CYP3A4): substrate
Effect of mild/moderate hepatic impairment on ivosidenib exposure [2]: did not lead to clinically relevant changes in ivosidenib exposure
Incidence of CR (complete remission) (R/R AML; AUCss quartile 1): 11 (22%) n
Incidence of CR/CRh (R/R AML; AUCss quartile 1): 17 (33%) n
Incidence of OR (overall response) (R/R AML; AUCss quartile 1): 20 (39%) n
Incidence of CR (complete remission) (R/R AML; AUCss quartile 2): 12 (24%) n
Incidence of CR/CRh (R/R AML; AUCss quartile 2): 15 (30%) n
Incidence of OR (overall response) (R/R AML; AUCss quartile 2): 18 (36%) n
Incidence of CR (complete remission) (R/R AML; AUCss quartile 3): 9 (18%) n
Incidence of CR/CRh (R/R AML; AUCss quartile 3): 12 (24%) n
Incidence of OR (overall response) (R/R AML; AUCss quartile 3): 18 (36%) n
Incidence of CR (complete remission) (R/R AML; AUCss quartile 4): 11 (22%) n
Incidence of CR/CRh (R/R AML; AUCss quartile 4): 15 (30%) n
Incidence of OR (overall response) (R/R AML; AUCss quartile 4): 19 (38%) n
Association between nominal AUCss and probability of clinical response (R/R AML; logistic regression): minimal
Patients with OR (R/R AML; of 201 patients with R/R AML): 75 patients
Patients with non-CR/CRh response (R/R AML; of 201 patients with R/R AML): 16 patients
Incidence of new or worsening all grade ALT (Exposure-safety analysis; 253 patients): 15%
Association between incidence of events for all safety end points and AUCss (Exposure-safety analysis; logistic regression): no association
Half-life ([4]; after a single dose): 72 to 138 h
Time to steady state ([4]; daily dosing): ≤ 14 days
Median time to maximal concentration range ([4]; multiple dosing): 1.9 to 4.0 h
Median time to maximal concentration range ([4]; single dose administration): 2.4 to 5.5 h
Cmax [5]: 6550 ng/mL
Predicted ΔQTcF ([6]; at 6551 ng/ml, geometric mean Cmax for 500 mg q.d.): 17.2 ms
Relationship between ΔQTcF and ivosidenib concentration ([6]; in vivo): significant direct relationship
Increase of ΔQTcF with plasma ivosidenib concentration (slope) ([6]; linear mixed-effects model): 0.00258 msec/(ng/ml)
Contribution to metabolism of ivosidenib (CYP2C8): minor contributions
Inducer status (CYP2C8; in vitro): may also be an inducer
Protein bound [7]: ~ 90%
Wt-Vc/F exponent ([8]; final population PK model, baseline body weight): 0.92
Change in plasma AUC with itraconazole [9]: 1.69 fold
